Calls of active or inactive are those of the source. The calls are words filed in the database; no cut-off is given here. Residues, ends and D or L forms follow the SMILES beside them.
Legend:
[1] = species on record: Homo sapiens; assay: Inhibition of human C3bBb convertase assessed as C3 cleavage at 1 mM after 30 mins by 7% gel analysis
How it was run: (§1)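 Native C3 convertase formed in situ: C3 (10 µg), human factor B (0.5 µg) and factor D (0.05 µg) incubated 30 min at 37 °C in 32 µL PBS pH 7.4 with 1 mM MgCl2 and 154 mM NaCl, plus buffer or inhibitor (0.25–1.0 mM). Cleavage of C3 to C3a read by SDS-PAGE, 2.5 µg C3/well on 7% gel and 5 µg C3/well on 12% gel.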

[2] = species on record: Homo sapiens; assay: Inhibition of human C3bBb convertase assessed as C3 cleavage at 1 mM after 30 mins by 12% gel analysis; how it was run: as §1
[3] = biological target: T1, Complement factor B (Homo sapiens, UniProt P00751); assay: Inhibition of human C3 convertase assessed as C3a formation after 30 mins by 7% gel analysis
How it was run: (§2)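 Convertase (CVF.Bb) preformed from cobra venom factor 12 µg, factor B 8 µg and factor D 0.2 µg in PBS pH 7.4 with 1 mM MgCl2, 1 h at 37 °C, then diluted with PBS containing 20 mM EDTA. C3 10 µg plus convertase incubated 30 min at 37 °C in PBS pH 7.4 with buffer or inhibitor at 0.01–0.5 mM. C3a formation read on gels loaded with 2.5 µg C3/well (7%) or 5.0 µg (12%).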

[4] = biological target: T1, Complement factor B; assay: Inhibition of human complement factor B assessed as […] at pH 10.2
How it was run: (§3)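 Purified factor B 4 µg with C3 10 µg, 3 h at 37 °C in 100 mM glycine-HCl pH 10.2 with 154 mM NaCl. Buffer or inhibitor at 0.01, 0.1, 0.25 or 0.5 mM. C3 cleavage products resolved on 7% and 12% gels.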

[5] = species on record: Homo sapiens; assay: Inhibition of human C3bBb convertase assessed as C3 cleavage after 30 mins by 7% gel analysis
How it was run: (§4)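 Native convertase assembled in situ: C3 10 µg, factor B 0.5 µg and factor D 0.05 µg, 30 min at 37 °C in PBS pH 7.4 with 1 mM MgCl2 and 154 mM NaCl. Inhibitor at 0.25, 0.5 and 1.0 mM; leupeptin and PMSF at 1.0 mM as controls. C3 to C3a cleavage read on 7% or 12% gels.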

[6] = Inhibition of thrombin mediated cleavage of AcSHLGLAR-pNA
How it was run: (§5)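 Ac-SHLGLAR-pNA at 0.5 mM final in 10 mM Hepes, 10 mM Tris, 150 mM NaCl, 0.1% PEG, pH 7.4; 150 µL wells; read at 405 nm, 37 °C. Trypsin at 133 nM final, inhibitor at eleven 2-fold dilutions from 26.6 µM, in triplicate. Thrombin at 0.5 U per well, inhibitor at eleven 2-fold dilutions from 666 µM, in duplicate.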

[7] = species on record: Homo sapiens; assay: Inhibition of human C3bBb convertase assessed as C3 cleavage after 30 mins by 12% gel analysis; how it was run: as §4
[8] = Inhibition of trypsin mediated cleavage of AcSHLGLAR-pNA; how it was run: as §5
[9] = biological target: T1, Complement factor B; assay: Inhibition of human complement factor B at 100 uM
How it was run: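 Competition format: 50 nM factor B with 100 µM inhibitor and Ac-SHLGLAR-pNA at 0.5, 2.5, 5 or 10 mM, in 100 mM glycine-HCl pH 9.5 at 37 °C. Absorbance increase followed at 405 nm.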

[10] = biological target: T1, Complement factor B; assay: Inhibition of human C3 convertase assessed as C3a formation after 30 mins by 12% gel analysis; how it was run: as §2
[11] = biological target: T1, Complement factor B; assay: Inhibition of human complement factor B
How it was run: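 Chromogenic assay: 50 nM factor B, 0.5 mM Ac-SHLGLAR-pNA, 100 mM glycine-HCl pH 9.5, 37 °C. Eleven inhibitor concentrations from 1 µM to 1 mM. pNA release monitored at 405 nm; buffer alone as positive control.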

[12] = biological target: T1, Complement factor B; assay: Inhibition of human complement factor B assessed as cleavage of C3 convertase to C3b at pH 10.2; how it was run: as §3

T1 sequence (P00751 whole entry): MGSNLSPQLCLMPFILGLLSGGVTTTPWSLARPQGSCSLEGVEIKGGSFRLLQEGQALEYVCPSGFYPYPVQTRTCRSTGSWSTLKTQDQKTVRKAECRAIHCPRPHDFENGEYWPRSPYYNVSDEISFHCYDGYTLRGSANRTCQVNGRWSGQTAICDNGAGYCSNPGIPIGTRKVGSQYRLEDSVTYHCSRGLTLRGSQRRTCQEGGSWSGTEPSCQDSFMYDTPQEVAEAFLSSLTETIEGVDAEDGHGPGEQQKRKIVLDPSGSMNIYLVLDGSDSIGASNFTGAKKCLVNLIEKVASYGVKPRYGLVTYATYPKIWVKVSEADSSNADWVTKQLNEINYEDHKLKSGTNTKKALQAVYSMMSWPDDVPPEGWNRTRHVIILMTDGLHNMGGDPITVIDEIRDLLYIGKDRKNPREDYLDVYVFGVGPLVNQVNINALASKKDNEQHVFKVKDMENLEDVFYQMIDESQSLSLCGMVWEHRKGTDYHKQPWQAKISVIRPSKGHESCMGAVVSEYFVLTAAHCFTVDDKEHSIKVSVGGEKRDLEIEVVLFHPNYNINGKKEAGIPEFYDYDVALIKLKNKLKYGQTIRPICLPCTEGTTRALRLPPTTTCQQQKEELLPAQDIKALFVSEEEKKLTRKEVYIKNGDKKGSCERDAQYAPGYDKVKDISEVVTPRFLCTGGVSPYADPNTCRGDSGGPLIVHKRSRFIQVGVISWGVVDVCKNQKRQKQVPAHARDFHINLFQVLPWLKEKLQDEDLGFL

SMILES: CC(=O)N[C@@H](CC(C)C)C(=O)N[C@@H](CC(C)C)C(=O)N[C@H](C=O)CCCNC(=N)N
- Activity [1]: inactive
- Activity [2]: inactive

SMILES: O=S(=O)(F)Cc1ccccc1
- Activity [1]: inactive
- Activity [2]: inactive

SMILES: CC(=O)N[C@@H](CO)C(=O)N[C@@H](Cc1cnc[nH]1)C(=O)N[C@@H](CC(C)C)C(=O)NCC(=O)N[C@@H](CC(C)C)C(=O)N[C@@H](C)C(=O)N[C@H](C=O)CCCNC(=N)N (Ac-SHLGLAR-aldehyde)
- Activity [3]: Dose-dependent effect
- Activity [4]: Dose-dependent effect
- Activity [5]: Dose-dependent effect
- IC50 [6]: 24 µM
- Activity [7]: Dose-dependent effect
- IC50 [8]: 716 µM
- Activity [9]: Dose-dependent effect
- Activity [10]: Dose-dependent effect
- IC50 [11]: 19 µM
- Activity [12]: Active

Reference: ChEMBL document CHEMBL1156524, “Profiling the enzymatic properties and inhibition of human complement factor B” (J Biol Chem, 2007)
